Source: ChEMBL document CHEMBL3108751, “Isomannide-based peptidomimetics as inhibitors for human tissue kallikreins 5 and 7” (ACS Med Chem Lett, 2014)
Active and inactive are the calls of the source. No cut-off for these calls is given here.

Assays:
[1] = biological target: Kallikrein-6 (Homo sapiens) (UniProt Q92876); experiment: Inhibition of human KLK6 at 1 to 500 uM after 5 mins by spectrophotometry
[2] = biological target: Kallikrein-1 (Homo sapiens) (UniProt P06870); experiment: Inhibition of human KLK1 at 1 to 500 uM after 5 mins by spectrophotometry
Kallikrein-1 (Homo sapiens), sequence (P06870 25-262 limits assumed): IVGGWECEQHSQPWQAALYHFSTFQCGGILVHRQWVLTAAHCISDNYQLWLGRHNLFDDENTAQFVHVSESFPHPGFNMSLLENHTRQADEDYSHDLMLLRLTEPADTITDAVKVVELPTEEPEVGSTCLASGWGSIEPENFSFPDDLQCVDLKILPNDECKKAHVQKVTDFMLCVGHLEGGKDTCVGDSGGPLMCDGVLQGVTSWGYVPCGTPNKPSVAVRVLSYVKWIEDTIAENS

[3] = biological target: T1, Kallikrein-7 (Homo sapiens, UniProt P49862); experiment: Inhibition of human recombinant KLK7 expressed in baculovirus-infected insect cell system using Abz-KLYSSKQ-Eddnp as substrate incubated for 5 mins prior to substrate addition by FRET assay
T1 sequence (P49862 whole entry): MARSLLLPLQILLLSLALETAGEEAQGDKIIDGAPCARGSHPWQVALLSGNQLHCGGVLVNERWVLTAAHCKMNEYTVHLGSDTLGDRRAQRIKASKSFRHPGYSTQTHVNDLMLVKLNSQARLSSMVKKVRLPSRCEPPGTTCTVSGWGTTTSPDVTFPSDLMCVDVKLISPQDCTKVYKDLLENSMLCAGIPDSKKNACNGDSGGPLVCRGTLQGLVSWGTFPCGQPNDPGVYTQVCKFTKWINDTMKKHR

[4] = biological target: T1, Kallikrein-7; experiment: Competitive inhibition of human recombinant KLK7 expressed in baculovirus-infected insect cell system using Abz-KLYSSKQ-Eddnp as substrate incubated for 5 mins prior to substrate addition by Lineweaver-Burk plot analysis
Method in brief: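 Mechanism was assessed from rates measured without inhibitor and at three inhibitor concentrations. Lineweaver–Burk plots were used to assign the inhibition type and derive Ki.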

[5] = biological target: T2, Kallikrein-5 (Homo sapiens, UniProt Q9Y337); experiment: Competitive inhibition of human recombinant KLK5 expressed in baculovirus-infected insect cell system using Abz-KLRSSKQ-Eddnp as substrate incubated for 5 mins prior to substrate addition by Lineweaver-Burk plot analysis
T2 sequence (Q9Y337 whole entry): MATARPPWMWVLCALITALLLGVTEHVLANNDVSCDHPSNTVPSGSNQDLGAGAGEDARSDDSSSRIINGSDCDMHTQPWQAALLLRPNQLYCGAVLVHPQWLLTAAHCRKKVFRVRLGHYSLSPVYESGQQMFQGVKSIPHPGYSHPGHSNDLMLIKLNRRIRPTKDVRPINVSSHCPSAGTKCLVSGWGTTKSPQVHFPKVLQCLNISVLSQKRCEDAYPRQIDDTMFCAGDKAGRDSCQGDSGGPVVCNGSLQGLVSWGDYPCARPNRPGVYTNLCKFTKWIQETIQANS
Method in brief: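 FRET substrate Abz-KLRSSKQ-EDDnp hydrolysed by KLK5, with no inhibitor and with 0.5, 1.0 and 2.0 μM inhibitor. Lineweaver–Burk plots were fitted by linear regression. Ki was taken from a secondary plot of Km/Vmax against inhibitor concentration.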

[6] = biological target: T2, Kallikrein-5; experiment: Inhibition of human recombinant KLK5 expressed in baculovirus-infected insect cell system using Abz-KLRSSKQ-Eddnp as substrate incubated for 5 mins prior to substrate addition by FRET assay
[7] = species on record: Homo sapiens; experiment: Selectivity ratio of IC50 for human recombinant KLK7 to IC50 for human recombinant KLK5
[8] = species on record: Homo sapiens; experiment: Selectivity ratio of IC50 for human recombinant KLK5 to IC50 for human recombinant KLK7

SMILES | inhibition [1] | inhibition [2] | IC50 [3] | Ki [4] | Ki [5] | IC50 [6] | Ratio IC50 [7] | Ratio IC50 [8]
CC(C)(C)OC(=O)N[C@@H](CCCCNC(=O)OCc1ccccc1)C(=O)O[C@@H]1CO[C@H]2[C@@H]1OC[C@H]2OCc1ccccc1 | inactive | inactive | 13.7 µM | 1.4 µM | 0.7 µM | 9 µM |  | 
CSCC[C@H](NC(=O)OC(C)(C)C)C(=O)O[C@@H]1CO[C@H]2[C@@H]1OC[C@H]2OCc1ccccc1 | inactive | inactive | 28.7 µM | 18.4 µM |  | 357 µM |  | 
CC(C)[C@@H](NC(=O)OC(C)(C)C)C(=O)O[C@@H]1CO[C@H]2[C@@H]1OC[C@H]2OCc1ccccc1 | inactive | inactive | 239 µM |  |  | 223 µM |  | 
CC(C)[C@H](NC(=O)OCc1ccccc1)C(=O)N[C@H](Cc1ccccc1)C(=O)N[C@H]1CO[C@H]2[C@@H]1OC[C@H]2OCc1ccccc1 | inactive | inactive | 56.6 µM | 3.8 µM | 3.4 µM | 21.7 µM |  | 
CC(C)[C@@H](NC(=O)OC(C)(C)C)C(=O)N[C@H]1CO[C@H]2[C@@H]1OC[C@H]2OCc1ccccc1 | inactive | inactive | > 1000 µM |  |  | 480 µM |  | 
CC(C)(C)OC(=O)N[C@H](Cc1c[nH]c2ccccc12)C(=O)N[C@H]1CO[C@H]2[C@@H]1OC[C@H]2OCc1ccccc1 | inactive | inactive | 418 µM |  | 28.2 µM | 39.2 µM |  | 
CC(C)(C)OC(=O)N[C@@H](CC(=O)OCc1ccccc1)C(=O)O[C@@H]1CO[C@H]2[C@@H]1OC[C@H]2OCc1ccccc1 | inactive | inactive | 10.2 µM | 1.3 µM | 0.6 µM | 4.7 µM |  | 
O=C(N[C@H]1CO[C@H]2[C@@H]1OC[C@H]2OCc1ccccc1)[C@H](Cc1ccccc1)NC(=O)[C@@H]1CCCN1C(=O)OCc1ccccc1 | inactive | inactive | 249 µM |  |  | 157 µM |  | 
CC(C)(C)OC(=O)N[C@@H](CCCCNC(=O)OCc1ccccc1)C(=O)N[C@H]1CO[C@H]2[C@@H]1OC[C@H]2OCc1ccccc1 | inactive | inactive | 23.6 µM | 2.9 µM | 2.4 µM | 13.3 µM |  | 
O=C(O[C@@H]1CO[C@H]2[C@@H]1OC[C@H]2OCc1ccccc1)[C@H]1CCCN1C(=O)OCc1ccccc1 | inactive | inactive | 16.6 µM | 1.9 µM | 0.3 µM | 3.7 µM | 4 | 
CC(C)(C)OC(=O)N[C@H](COCc1ccccc1)C(=O)N[C@H]1CO[C@H]2[C@@H]1OC[C@H]2OCc1ccccc1 | inactive | inactive | 84.5 µM |  |  | 53.9 µM |  | 
CC(C)(C)OC(=O)N[C@H](Cc1c[nH]c2ccccc12)C(=O)O[C@@H]1CO[C@H]2[C@@H]1OC[C@H]2OCc1ccccc1 | inactive | inactive | 59.2 µM |  |  | 377 µM |  | 6
CC(C)(C)OC(=O)N[C@H](CCCN/C(=N\C(=O)OCc1ccccc1)NC(=O)OCc1ccccc1)C(=O)N[C@H]1CO[C@H]2[C@@H]1OC[C@H]2OCc1ccccc1 | inactive | inactive | 16.9 µM | 2.4 µM | 1.7 µM | 11.8 µM |  | 
CSCC[C@H](NC(=O)OC(C)(C)C)C(=O)N[C@H]1CO[C@H]2[C@@H]1OC[C@H]2OCc1ccccc1 | inactive | inactive | 457 µM |  | 26.6 µM | 37 µM |  | 
O=C(N[C@H]1CO[C@H]2[C@@H]1OC[C@H]2OCc1ccccc1)/C(=C/c1cccs1)NC(=O)c1ccccc1 (stereo in doubt) |  |  | 13.3 µM | 1.8 µM | 70.7 µM | 99.2 µM |  | 
CC(C)(C)OC(=O)N1CCC[C@H]1C(=O)O[C@@H]1CO[C@H]2[C@@H]1OC[C@H]2OCc1ccccc1 | inactive | inactive | 24.4 µM | 15.6 µM |  | 521 µM |  | 21.3
Cc1ccc(S(=O)(=O)n2cnc(C[C@H](NC(=O)OC(C)(C)C)C(=O)N[C@H]3CO[C@H]4[C@@H]3OC[C@H]4OCc3ccccc3)c2)cc1 | inactive | inactive | 27.8 µM | 4.4 µM |  | 157 µM |  | 6
CC(C)(C)OC(=O)N[C@H](COCc1ccccc1)C(=O)O[C@@H]1CO[C@H]2[C@@H]1OC[C@H]2OCc1ccccc1 | inactive | inactive | 16 µM | 2.3 µM | 2.4 µM | 15.5 µM |  | 
O=C(OC1CO[C@H]2[C@@H]1OC[C@H]2OCc1ccccc1)[C@H](Cc1ccccc1)NC(=O)[C@@H]1CCCN1C(=O)OCc1ccccc1 (single isomer, unassigned) | inactive | inactive | 19.6 µM | 2.8 µM | 0.4 µM | 3.9 µM | 5 | 
O=C(N[C@H]1CO[C@H]2[C@@H]1OC[C@H]2OCc1ccccc1)[C@H]1CCCN1C(=O)OCc1ccccc1 | inactive | inactive | 23.6 µM | 15.1 µM |  | 321 µM |  | 
